Laboratory results from ChEMBL document CHEMBL1123812, “Pyrroloisoquinoline antidepressants. 2. In-depth exploration of structure-activity relationships” (J Med Chem, 1987).
The source made the active and inactive calls.

Assays:
Mus musculus [1] = species: Mus musculus; assay: Antagonism of tetrabenazine (TBZ)-induced depression in mice measured for ptosis; type: functional
Method in brief: (§1)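 Nonfasted male Swiss Webster mice, 18–24 g, ten per dose level and in saline controls. Test compound given ip 30 min before tetrabenazine 32 mg/kg ip; dose expressed as free base. Motor activity and ptosis scored. Control response ≤90% corrected by Abbott's formula.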

[2] = target: Sodium-dependent serotonin transporter (Rattus norvegicus) (UniProt P31652); assay: Ability to inhibit the uptake of [3H]- serotonin(5-HT) 0.1 uM concentration at rat brain synaptosomes; type: functional, subcellular
Method in brief: (§2)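 Male Wistar rat brain synaptosomes (P2 fraction): hypothalamus for NE, striatum for DA, cerebral cortex for 5-HT. Buffer is Tris- or HEPES-buffered salt medium with glucose, ascorbate and nialamide, pH 7.4 at 37 °C. Preincubated 10 min at 37 °C with compound. Uptake started with [3H]NE 100–300 nM, [3H]DA 50–300 nM or [3H]5-HT 100–200 nM, incubated 3 min (DA) or 6–10 min (NE, 5-HT). Blanks held on ice. Filtered, counted by scintillation.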

[3] = target: Norepinephrine transporter (Rattus norvegicus) (UniProt Q9WTR4); assay: Ability to inhibit the uptake of [3H]norepinephrine (NE) 0.1 uM concentration at rat brain synaptosomes; type: functional, subcellular; method in brief: as §2
Mus musculus [4] = species: Mus musculus; assay: Antagonism of tetrabenazine (TBZ)-induced depression measured in mice by motor activity; type: functional; method in brief: as §1
[5] = target: Sodium-dependent dopamine transporter (Rattus norvegicus) (UniProt P23977); assay: Ability to inhibit the uptake of [3H]dopamine (DA) 0.1 uM concentration at rat brain synaptosomes; type: functional, subcellular; method in brief: as §2
[6] = target: Sodium-dependent dopamine transporter (Rattus norvegicus) (UniProt P23977); assay: Inhibition of tritiated dopamine (DA) uptake at 0.1 uM concentration; type: functional; method in brief: as §2
[7] = target: Sodium-dependent serotonin transporter (Rattus norvegicus) (UniProt P31652); assay: Inhibition of tritiated serotonin(5-HT) uptake at 0.1 uM concentration; type: functional; method in brief: as §2
[8] = target: Norepinephrine transporter (Rattus norvegicus, UniProt Q9WTR4); assay: Inhibition of uptake of tritiated norepinephrine (NE) in rat synaptosomes; type: subcellular, Brain
Mus musculus [9] = species: Mus musculus; assay: Gross behavioral effects ascertained in mice; W indicates weak stimulant or depressant activity of little significance.; type: functional, organism-based
Method in brief: (§3)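 Male Swiss Webster mice, 18–24 g, three per dose, given ip doses of 1, 3, 10, 30, 100 and 300 mg/kg. Observed for gross behavior and held for 4 days. Scored as weak (W), stimulant (S), depressant (D) or convulsant (C).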

Rattus norvegicus = species: Rattus norvegicus; assay: Ability to inhibit the uptake of tritiated norepinephrine (NE) at 0.1 uM concentration; type: functional; method in brief: as §2
Mus musculus [10] = species: Mus musculus; assay: Gross behavioral effects ascertained in mice; S indicates significant stimulant properties.; type: functional, organism-based; method in brief: as §3
[11] = target: Sodium-dependent dopamine transporter (Rattus norvegicus, UniProt P23977); assay: Inhibition of the uptake of tritiated dopamine (DA) in rat synaptosomes; type: subcellular, Brain
[12] = target: T1, Adrenergic receptor alpha-1 (Rattus norvegicus, UniProt P15823+P23944+P43140); assay: Binding affinity towards alpha-1 adrenergic receptor; type: protein assay
T1 sequence (P15823 whole entry): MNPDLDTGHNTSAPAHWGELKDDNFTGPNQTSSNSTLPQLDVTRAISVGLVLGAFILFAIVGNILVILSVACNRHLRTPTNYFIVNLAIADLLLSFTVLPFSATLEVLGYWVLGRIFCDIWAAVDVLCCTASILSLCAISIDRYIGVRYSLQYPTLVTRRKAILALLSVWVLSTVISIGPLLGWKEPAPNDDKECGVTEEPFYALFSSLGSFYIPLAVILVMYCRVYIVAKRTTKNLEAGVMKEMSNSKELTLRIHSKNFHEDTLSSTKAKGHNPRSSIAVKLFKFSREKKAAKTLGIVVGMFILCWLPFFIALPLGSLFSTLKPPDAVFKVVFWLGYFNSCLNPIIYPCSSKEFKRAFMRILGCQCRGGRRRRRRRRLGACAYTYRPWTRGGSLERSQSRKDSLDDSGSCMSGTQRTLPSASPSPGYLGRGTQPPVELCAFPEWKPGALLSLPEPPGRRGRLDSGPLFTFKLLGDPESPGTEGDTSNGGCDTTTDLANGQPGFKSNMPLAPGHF
T1 sequence (P23944 whole entry): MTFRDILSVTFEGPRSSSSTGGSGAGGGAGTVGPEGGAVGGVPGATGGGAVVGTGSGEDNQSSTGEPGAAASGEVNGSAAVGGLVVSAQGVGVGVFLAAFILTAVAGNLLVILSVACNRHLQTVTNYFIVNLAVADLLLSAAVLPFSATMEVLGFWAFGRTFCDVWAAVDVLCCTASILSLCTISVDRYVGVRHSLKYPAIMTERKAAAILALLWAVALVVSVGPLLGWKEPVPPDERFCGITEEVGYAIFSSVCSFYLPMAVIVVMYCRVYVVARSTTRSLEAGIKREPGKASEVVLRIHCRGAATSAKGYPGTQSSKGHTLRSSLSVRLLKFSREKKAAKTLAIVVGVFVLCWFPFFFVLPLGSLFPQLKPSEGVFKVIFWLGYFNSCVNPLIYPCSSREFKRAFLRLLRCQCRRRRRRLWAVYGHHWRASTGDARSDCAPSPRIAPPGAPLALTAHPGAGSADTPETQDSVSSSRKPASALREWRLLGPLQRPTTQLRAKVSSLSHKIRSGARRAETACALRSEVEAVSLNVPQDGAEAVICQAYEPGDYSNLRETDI
T1 sequence (P43140 whole entry): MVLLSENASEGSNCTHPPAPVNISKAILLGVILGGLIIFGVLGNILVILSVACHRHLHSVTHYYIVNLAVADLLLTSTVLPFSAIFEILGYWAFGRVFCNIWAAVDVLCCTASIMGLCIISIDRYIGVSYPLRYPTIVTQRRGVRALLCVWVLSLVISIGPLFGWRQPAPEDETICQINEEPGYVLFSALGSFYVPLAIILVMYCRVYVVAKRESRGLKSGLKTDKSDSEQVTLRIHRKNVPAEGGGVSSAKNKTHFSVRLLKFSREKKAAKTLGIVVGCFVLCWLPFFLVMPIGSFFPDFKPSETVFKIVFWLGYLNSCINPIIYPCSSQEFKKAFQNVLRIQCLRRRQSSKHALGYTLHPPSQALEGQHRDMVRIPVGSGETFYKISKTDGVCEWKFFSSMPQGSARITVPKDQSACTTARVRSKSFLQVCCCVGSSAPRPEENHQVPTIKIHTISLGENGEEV

[13] = target: D(2) dopamine receptor (Rattus norvegicus) (UniProt P61169); assay: Binding affinity towards dopamine receptor D2 at 1.0 uM concentration
Method in brief: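 Rat brain crude synaptic membranes in 20 mM NaHEPES pH 7.5. Ligands: α1 cortex […] 0.4 nM, nonspecific with (-)-NE 100 μM, 30 min at 25 °C. […] D2 striatum [3H]spiperone 0.05 nM with (+)-butaclamol 1 μM, 45 min at 37 °C. S1 cortex [3H]5-HT 1 nM plus glutathione and MgCl2, with 5-HT 10 μM, 20 min at 37 °C. […] Samples filtered on GF/B and counted.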

Mus musculus [14] = assay: Ability to antagonise intraperitoneal dose; inactive (<10% antagonism) at 30 mg/kg is represented as I-30.; type: functional, organism-based; set-up: dose 30 mg/kg; method in brief: as §1

Sodium-dependent serotonin transporter (Rattus norvegicus), sequence (P31652 whole entry): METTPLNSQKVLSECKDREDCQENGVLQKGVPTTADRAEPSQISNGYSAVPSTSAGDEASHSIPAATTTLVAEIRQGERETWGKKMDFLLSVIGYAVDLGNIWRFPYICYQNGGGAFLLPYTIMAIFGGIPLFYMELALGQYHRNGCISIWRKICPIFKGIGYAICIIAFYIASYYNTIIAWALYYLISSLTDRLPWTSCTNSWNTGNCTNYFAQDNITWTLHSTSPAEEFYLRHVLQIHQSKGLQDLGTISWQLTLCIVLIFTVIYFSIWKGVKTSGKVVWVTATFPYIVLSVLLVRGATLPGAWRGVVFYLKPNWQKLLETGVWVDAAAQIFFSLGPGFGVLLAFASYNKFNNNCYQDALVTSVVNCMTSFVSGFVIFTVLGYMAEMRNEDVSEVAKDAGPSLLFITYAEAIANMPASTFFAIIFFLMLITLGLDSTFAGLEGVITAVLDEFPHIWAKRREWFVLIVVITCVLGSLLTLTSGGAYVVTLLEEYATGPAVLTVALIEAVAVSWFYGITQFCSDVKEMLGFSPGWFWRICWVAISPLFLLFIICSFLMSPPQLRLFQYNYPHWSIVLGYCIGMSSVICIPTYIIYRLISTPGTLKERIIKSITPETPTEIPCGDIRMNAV
Norepinephrine transporter (Rattus norvegicus), sequence (Q9WTR4 as listed by the source): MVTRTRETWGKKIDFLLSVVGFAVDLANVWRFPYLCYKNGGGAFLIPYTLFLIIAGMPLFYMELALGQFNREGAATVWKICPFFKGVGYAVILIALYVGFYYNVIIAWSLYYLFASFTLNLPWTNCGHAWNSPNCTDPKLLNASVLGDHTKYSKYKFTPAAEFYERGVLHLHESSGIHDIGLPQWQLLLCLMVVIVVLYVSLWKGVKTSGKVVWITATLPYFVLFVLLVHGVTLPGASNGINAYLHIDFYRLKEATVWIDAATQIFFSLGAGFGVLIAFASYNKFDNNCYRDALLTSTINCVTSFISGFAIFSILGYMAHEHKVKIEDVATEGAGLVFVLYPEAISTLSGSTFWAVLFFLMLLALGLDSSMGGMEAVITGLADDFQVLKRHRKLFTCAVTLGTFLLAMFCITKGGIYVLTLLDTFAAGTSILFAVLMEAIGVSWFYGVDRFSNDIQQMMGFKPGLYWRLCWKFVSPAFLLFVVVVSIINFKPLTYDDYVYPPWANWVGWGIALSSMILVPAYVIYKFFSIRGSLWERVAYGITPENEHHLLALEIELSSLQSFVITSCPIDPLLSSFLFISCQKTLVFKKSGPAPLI
Norepinephrine transporter, sequence (Q9WTR4 whole entry): as the sequence (Q9WTR4 as listed by the source) above
Sodium-dependent dopamine transporter, sequence (P23977 whole entry): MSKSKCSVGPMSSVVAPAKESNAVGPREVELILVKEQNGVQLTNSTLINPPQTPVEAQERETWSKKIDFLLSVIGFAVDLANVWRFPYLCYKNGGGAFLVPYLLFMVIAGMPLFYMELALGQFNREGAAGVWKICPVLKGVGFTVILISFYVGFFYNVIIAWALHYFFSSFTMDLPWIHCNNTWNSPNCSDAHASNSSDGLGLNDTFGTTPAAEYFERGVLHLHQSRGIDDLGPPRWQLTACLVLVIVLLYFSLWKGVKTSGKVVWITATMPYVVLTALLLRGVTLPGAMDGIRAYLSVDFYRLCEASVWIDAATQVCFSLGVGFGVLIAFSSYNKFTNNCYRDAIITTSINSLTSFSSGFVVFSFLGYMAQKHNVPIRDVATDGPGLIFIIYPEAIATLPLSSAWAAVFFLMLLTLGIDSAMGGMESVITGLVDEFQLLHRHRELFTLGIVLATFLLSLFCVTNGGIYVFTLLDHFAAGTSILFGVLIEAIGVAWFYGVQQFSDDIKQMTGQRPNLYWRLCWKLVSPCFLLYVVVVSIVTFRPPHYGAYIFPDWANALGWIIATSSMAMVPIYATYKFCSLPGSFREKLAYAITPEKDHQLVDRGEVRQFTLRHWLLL
Sodium-dependent dopamine transporter (Rattus norvegicus), sequence (P23977 whole entry): as above
D(2) dopamine receptor (Rattus norvegicus), sequence (P61169 whole entry): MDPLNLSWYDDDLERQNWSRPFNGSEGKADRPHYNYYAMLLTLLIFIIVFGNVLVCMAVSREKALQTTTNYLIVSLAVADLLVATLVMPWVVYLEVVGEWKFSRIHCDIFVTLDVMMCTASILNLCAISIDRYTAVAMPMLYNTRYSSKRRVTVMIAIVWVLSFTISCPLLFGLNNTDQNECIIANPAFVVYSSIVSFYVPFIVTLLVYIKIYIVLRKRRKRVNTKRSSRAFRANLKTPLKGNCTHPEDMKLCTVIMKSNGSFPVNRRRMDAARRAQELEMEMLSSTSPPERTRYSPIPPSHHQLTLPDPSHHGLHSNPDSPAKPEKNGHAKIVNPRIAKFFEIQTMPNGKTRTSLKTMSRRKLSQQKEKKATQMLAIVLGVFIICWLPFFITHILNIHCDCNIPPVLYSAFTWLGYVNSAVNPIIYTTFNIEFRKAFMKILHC

SMILES | ED50 (Mus musculus [1]; Mus musculus, read-out: ED50) [mg/kg] | ED50 (Mus musculus [4]; Mus musculus, read-out: ED50) [mg/kg] | inhibition [6] [%] | Ki [8] [nM] | Ki [11] [nM] | further results
Br.FC(F)(F)c1ccccc1[C@@H]1CN2CCC[C@@H]2c2ccccc21 | > 3 | > 3 |  |  |  | inhibition [2]: 2%; inhibition [3]: 42%; inhibition [5]: 14%
Clc1cccc([C@@H]2CN3CCC[C@H]3c3ccccc32)c1 |  |  | 67 | 100 |  | inhibition [7]: 11%
Br.CCCCc1ccc([C@@H]2CN3CCC[C@H]3c3ccccc32)cc1 |  | > 30 |  |  |  | behavior (Mus musculus [9]): Weak; inhibition [2]: 3%; inhibition [3]: 13%; inhibition [5]: 5%
Br.c1ccc([C@@H]2CN3CCCCC[C@H]3c3ccccc32)cc1 | ~40 | ~40 | 19 |  |  | behavior (Mus musculus [9]): Weak; inhibition [2]: 6%; inhibition [3]: 13%
Br.Fc1c(F)c(F)c([C@@H]2CN3CCC[C@H]3c3ccccc32)c(F)c1F |  |  | 0 |  |  | inhibition [7]: 4%; Inhibition (Rattus norvegicus): 12%
C#Cc1ccc([C@@H]2CN3CCC[C@@H]3c3ccccc32)cc1 | ~0.5 | ~0.5 |  |  |  | behavior (Mus musculus [10]): Significant stimulant
Br.C[C@]1(c2ccccc2)CN2CCC[C@H]2c2ccccc21 | 0.44 | 27.2 |  | 1.25 | 7.4 | behavior (Mus musculus [10]): Significant stimulant
c1ccc([C@@H]2CN3CCC[C@@H]3c3ccccc32)cc1 (stereo in doubt; (-)-7b) |  |  |  |  | 1340 | ED50 (Mus musculus [1]): 8.3 mg/kg; Ki [12]: 262 nM; ED50 (Mus musculus [4]): >30 mg/kg
Br.COc1cccc([C@@H]2CN3CCC[C@H]3c3ccccc32)c1 | > 60 | > 60 | 35 | 16.1 |  | behavior (Mus musculus [9]): Weak
Br.Clc1cccc2c1[C@H](c1ccccc1)CN1CCC[C@@H]21 | > 3 | > 3 | 6 |  |  | inhibition [7]: 0%; Inhibition (Rattus norvegicus): 3%
Br.c1ccc([C@H]2CN3CCC[C@H]3c3[nH]c4ccccc4c32)cc1 | 0.3 | 1.07 |  | 2.3 | 2.9 | behavior (Mus musculus [10]): Significant stimulant
COc1cc2c(cc1OC)[C@H]1CCCN1C[C@H]2c1ccccc1 | 3.8 | 15.1 |  | 53.7 | 15 | inhibition [13]: 6%; behavior (Mus musculus [10]): Stimulant
c1ccc([C@@H]2CN3CCC[C@@H]3c3ccccc32)cc1 (stereo in doubt; (+)-7b) |  |  |  |  | 4.4 | ED50 (Mus musculus [1]): 0.05 mg/kg; Ki [12]: 83 nM; ED50 (Mus musculus [4]): 0.59 mg/kg
Br.Oc1ccc([C@@H]2CN3CCC[C@H]3c3ccccc32)cc1 | 2 |  | 26 |  |  | inhibition [13]: 59%; behavior (Mus musculus [9]): Partial stimulant; Inhibition (Rattus norvegicus): 78%; ED50 (Mus musculus [14]): inactive
FC(F)(F)c1ccc([C@@H]2CN3CCC[C@H]3c3ccccc32)cc1 |  |  | 7 |  |  | inhibition [2]: 15%; inhibition [3]: -1%
C[C@H]1[C@H](c2ccccc2)c2ccccc2[C@@H]2CCCN21 | 3.3 | ~30 |  |  |  | behavior (Mus musculus [9]): Weak; inhibition [2]: 15%; inhibition [3]: 62%; inhibition [5]: 17%
COc1cccc2c1[C@H](c1ccccc1)CN1CCC[C@@H]21 | 13.9 | 20.7 | 0 |  |  | inhibition [7]: 31%; behavior (Mus musculus [9]): Weak; Inhibition (Rattus norvegicus): 5%
Br.c1ccc([C@H]2CN3CCC[C@H]3c3ccsc32)cc1 | 0.79 | 5 |  | 1.4 | 5.2 | behavior (Mus musculus [10]): Significant stimulant
Cc1ccccc1[C@@H]1CN2CCC[C@H]2c2ccccc21 |  |  |  |  |  | inhibition [2]: -6%; inhibition [3]: 12%; inhibition [5]: -1%
FC(F)(F)c1cccc([C@@H]2CN3CCC[C@@H]3c3ccccc32)c1 (stereo in doubt; (-)-37b) |  |  |  | 2570 | 7690 | Ki [12]: 30 nM
Br.Oc1cccc([C@@H]2CN3CCC[C@@H]3c3ccccc32)c1 | 0.11 | > 10 |  | 0.85 | 10.1 | behavior (Mus musculus [10]): Significant stimulant
Clc1cccc2c1[C@H]1CCCN1C[C@H]2c1ccccc1 |  |  | 45 |  |  | inhibition [7]: 22%; Inhibition (Rattus norvegicus): 4%
Br.Fc1c(F)c(F)c([C@@H]2CN3CCC[C@@H]3c3ccccc32)c(F)c1F |  |  | 14 |  |  | inhibition [7]: 2%; Inhibition (Rattus norvegicus): 42%
Fc1ccc([C@@H]2CN3CCC[C@H]3c3ccccc32)cc1 | > 10 | > 60 | 43 |  |  | inhibition [7]: 3%; behavior (Mus musculus [9]): Weak; Inhibition (Rattus norvegicus): 61%
COc1ccccc1[C@@H]1CN2CCC[C@H]2c2ccccc21 |  |  | -3 |  |  | inhibition [7]: -2%; Inhibition (Rattus norvegicus): 65%
Br.Oc1cccc([C@@H]2CN3CCC[C@H]3c3ccccc32)c1 | 3.1 | > 30 |  | 15.1 | 44.8 | behavior (Mus musculus [10]): Stimulant
N#Cc1ccccc1[C@@H]1CN2CCC[C@@H]2c2ccccc21 | > 3 | > 3 |  |  |  | inhibition [2]: 6%; inhibition [3]: 71%; inhibition [5]: 33%
Br.Nc1ccc([C@@H]2CN3CCC[C@@H]3c3ccccc32)cc1 | ~0.01 | ~0.02 |  | 0.2 | 0.86 | behavior (Mus musculus [10]): Significant stimulant
